The source made the active and inactive calls. The calls are words filed in the database; no cut-off is given here.
Key:
[1] = test system: HMC1; assay: Inhibition of FCepsilonRI expression in human HMC1 cells at 30 to 100 uM after 72 hrs by flow cytometric analysis; type: functional, cell-based
Summary of the method: (§1)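 HMC-1 human mast cells exposed to test sample for 72 h, then harvested and stained with anti-FcεRI α-chain antibody plus FITC-labelled secondary antibody; surface FcεRI read as FITC fluorescence by flow cytometry. Mean ± SD of triplicate experiments.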

[2] = test system: HMC1; assay: Inhibition of FCepsilonRI expression in human HMC1 cells at 30 uM after 72 hrs by flow cytometric analysis; type: functional; details: for inhibition (INH): in the assay text read “30 ug/mL” for “30 uM”; summary of the method: as §1
[3] = test system: HMC1; assay: Inhibition of FCepsilonRIgamma subunit mRNA expression in human HMC1 cells at 50 to 100 uM after 36 hrs by RT-PCR analysis; type: functional, cell-based
Summary of the method: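 After 36 h culture of HMC-1 cells with compound, total RNA extracted; mRNA of each FcεRI subunit measured by RT-PCR with ethidium bromide staining of products, normalized to g3pdh and compared with vehicle. Mean ± SD, triplicate experiments.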

[4] = test system: HMC1; assay: Inhibition of FCepsilonRIbeta subunit mRNA expression in human HMC1 cells at 50 to 100 uM after 36 hrs by RT-PCR analysis

COc1cc2ccc(=O)oc2c(O)c1OCC(O)C(C)(C)O (stereo unspecified)
inhibition [1]: inactive

COc1cc2ccc(=O)oc2c(OC)c1OCC(O)C(C)C (stereo unspecified)
inhibition [1]: Active

COc1cc2ccc(=O)oc2c(OC)c1OCC1OC1(C)C (stereo unspecified)
inhibition [1]: Active

COc1cc2ccc(=O)oc2c(OC)c1OCCC(C)(C)O
inhibition [1]: Active

COc1cc2ccc(=O)oc2c(OC)c1OCCC(C)C
inhibition [1]: Active

COc1cc2ccc(=O)oc2c(OC)c1OCC(O)C(C)(C)O (racemic) [listing 1 of 2 here]
inhibition (INH) [2]: 49%

COc1c(OCC(O)C(C)(C)O)c(O)cc2ccc(=O)oc12 (racemic)
inhibition [1]: inactive

COc1cc2ccc(=O)oc2c(OC)c1OCC(O)C(C)(C)O (racemic) [listing 2 of 2 here]
inhibition [3]: inactive
inhibition [4]: Active

COc1cc2ccc(=O)oc2c(OC)c1OCC(O)C(C)(C)O (single isomer, unassigned; enantiomer 1)
inhibition (INH) [2]: 45.1%

COc1cc2ccc(=O)oc2c(OC)c1OCC(O)C(C)(C)O (stereo in doubt)
inhibition at 30 µM ([2]; Homo sapiens, HMC1, 72 h): 44.3%

From ChEMBL document CHEMBL4265924, “Inhibitor for FcεRI expression on mast cell from Verbasucum thapsus L” (2018)
